According to ChEMBL document CHEMBL1955763, “Antimicrobial activity of sulfonamides containing 5-chloro-2-hydroxybenzaldehyde and 5-chloro-2-hydroxybenzoic acid scaffold” (Eur J Med Chem, 2012):
≈ marks a conversion by molar mass, not a printed value.

Experiments:
Trichosporon asahii = test: Antifungal activity against Trichosporon asahii 1188 after 24 hrs by broth microdilution method; type: functional; settings: Trichosporon asahii, 1188, 24 h
How it was run: (§1)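 Microdilution broth per CLSI M27-A3 (yeasts) or M38-A2 (moulds) in RPMI 1640 with glutamine, buffered to pH 7.0 with 0.165 mol MOPS. Compounds were in DMSO. Final inoculum was 5 × 10³ ± 0.2 CFU/mL. Other conditions matched the antibacterial assay, with MIC as IC₉₀ read visually and at 540 nm. Determined twice, in duplicate.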

[1] = system: Trichophyton mentagrophytes; test: Antifungal activity against Trichophyton mentagrophytes 445 after 24 hrs by broth microdilution method; type: functional; settings: Trichophyton mentagrophytes, 445, 24 h
[2] = Selectivity ratio of IC50 for human HepG2 cell sto MIC100 for Mycobacterium kansasii 235/80; type: functional
Staphylococcus aureus [3] = test: Antibacterial activity against Staphylococcus aureus CCM 4516/08 after 24 hrs by broth microdilution method; type: functional; settings: CCM 4516/08, 24 h
How it was run: (§2)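 Microdilution broth method modified from M07-A07, in Mueller-Hinton broth at pH 7.4 (±0.2). Compounds were dissolved in DMSO. Inoculum was made in sterile water to 0.5 McFarland (1.5 × 10⁸ CFU/mL). MIC was taken as IC₉₀, meaning ≥90% growth reduction versus the drug-free control. Growth was read visually and by absorbance at 540 nm.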

Mycobacterium kansasii [4] = test: Antimycobacterial activity against Mycobacterium kansasii 6509/96 after 21 days; type: functional; settings: 6509/96, 504 h
How it was run: (§3)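 Micromethod MIC in Sula semisynthetic medium, with compounds added as DMSO solutions at […]. Incubation at 37 °C. Inocula: M. kansasii 235/80 at dilution 10⁻⁴, clinical isolate 6509/96 at 10⁻⁵.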

Staphylococcus aureus [5] = test: Antibacterial activity against methicillin-resistant Staphylococcus aureus H 5996/08 after 24 hrs by broth microdilution method; type: functional; settings: H 5996/08, 24 h; how it was run: as §2
[6] = system: Mycobacterium tuberculosis; test: Antimycobacterial activity against Mycobacterium tuberculosis H37Rv 331/88 after 14 days; type: functional; settings: H37Rv 331/88, 336 h
Klebsiella pneumoniae [7] = test: Antibacterial activity against Klebsiella pneumoniae D 11750/08 after 24 hrs by broth microdilution method; type: functional; settings: D 11750/08, 24 h
How it was run: (§4)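 Broth microdilution modified from standard M07-A07 in Mueller-Hinton broth at pH 7.4 (±0.2). Compounds were dissolved in DMSO. Inoculum in sterile water was adjusted to 0.5 McFarland (1.5 × 10⁸ CFU/mL). MIC was taken as IC₉₀, i.e. ≥90% growth reduction versus control, read visually and spectrophotometrically at 540 nm.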

Aspergillus fumigatus = test: Antifungal activity against Aspergillus fumigatus 231 after 24 hrs by broth microdilution method; type: functional; settings: Aspergillus fumigatus, 231, 24 h; how it was run: as §1
[8] = system: Staphylococcus epidermidis; test: Antibacterial activity against methicillin-resistant Staphylococcus epidermidis H 6966/08 after 24 hrs by broth microdilution method; type: functional; settings: H 6966/08, 24 h; how it was run: as §2
[9] = system: Staphylococcus epidermidis; test: Antibacterial activity against methicillin-resistant Staphylococcus epidermidis H 6966/08 after 48 hrs by broth microdilution method; type: functional; settings: H 6966/08, 48 h; how it was run: as §2
Pseudomonas aeruginosa = test: Antibacterial activity against Pseudomonas aeruginosa CCM 1961 after 24 hrs by broth microdilution method; type: functional; settings: CCM 1961, 24 h; how it was run: as §4
Nakaseomyces glabratus = test: Antifungal activity against Candida glabrata 20/I after 24 hrs by broth microdilution method; type: functional; how it was run: as §1
Staphylococcus aureus [10] = test: Antibacterial activity against Staphylococcus aureus CCM 4516/08 after 48 hrs by broth microdilution method; type: functional; settings: CCM 4516/08, 48 h; how it was run: as §4
Escherichia coli = test: Antibacterial activity against Escherichia coli CCM 4517 after 24 hrs by broth microdilution method; type: functional; settings: CCM 4517, 24 h; how it was run: as §4
Mycobacterium kansasii [11] = test: Antimycobacterial activity against Mycobacterium kansasii 235/80 after 14 days; type: functional; settings: 235/80, 336 h; how it was run: as §3
Staphylococcus aureus [12] = test: Antibacterial activity against methicillin-resistant Staphylococcus aureus H 5996/08 after 48 hrs by broth microdilution method; type: functional; settings: H 5996/08, 48 h; how it was run: as §2
Candida tropicalis = test: Antifungal activity against Candida tropicalis 156 after 24 hrs by broth microdilution method; type: functional; settings: Candida tropicalis, 156, 24 h; how it was run: as §1
Mycobacterium kansasii [13] = test: Antimycobacterial activity against Mycobacterium kansasii 6509/96 after 14 days; type: functional; settings: 6509/96, 336 h; how it was run: as §3
Candida albicans = test: Antifungal activity against Candida albicans ATCC 44857 after 24 hrs by broth microdilution method; type: functional; settings: ATCC 44857, 24 h; how it was run: as §1
[14] = system: Mycobacterium tuberculosis; test: Antimycobacterial activity against Mycobacterium tuberculosis H37Rv 331/88 after 21 days; type: functional; settings: H37Rv 331/88, 504 h
How it was run: (§5)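 Micromethod in Sula semisynthetic medium, with compounds added as DMSO solutions over a two-fold series from 1000 down to 1. Inoculum for M. avium 330/88 was a 10⁻⁵ dilution. Plates were incubated at 37 °C and MIC was read after 14 and 21 days.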

Mycobacterium kansasii [15] = test: Antimycobacterial activity against Mycobacterium kansasii 235/80 after 7 days; type: functional; settings: 235/80, 168 h; how it was run: as §3
Lichtheimia corymbifera = test: Antifungal activity against Absidia corymbifera 272 after 24 hrs by broth microdilution method; type: functional; settings: Lichtheimia corymbifera, 272, 24 h; how it was run: as §1
[16] = Selectivity ratio of IC50 for human HepG2 cell sto MIC90 for Staphylococcus aureus CCM 4516/08; type: functional
Mycobacterium avium [17] = test: Antimycobacterial activity against isoniazid-, rifampicin-, ofloxacin-, ethambutol-resistant Mycobacterium avium 330/88 after 14 days; type: functional; settings: 330/88, 336 h; how it was run: as §5
[18] = Selectivity ratio of IC50 for human HepG2 cell sto MIC100 for Mycobacterium kansasii 6509/96; type: functional
Mycobacterium kansasii [19] = test: Antimycobacterial activity against Mycobacterium kansasii 235/80 after 21 days; type: functional; settings: 235/80, 504 h; how it was run: as §3
Mycobacterium avium [20] = test: Antimycobacterial activity against isoniazid-, rifampicin-, ofloxacin-, ethambutol-resistant Mycobacterium avium 330/88 after 21 days; type: functional; settings: 330/88, 504 h; how it was run: as §5
Pichia kudriavzevii = test: Antifungal activity against Candida krusei E58 after 24 hrs by broth microdilution method; type: functional; settings: E58, 24 h; how it was run: as §1
HepG2 = test: Cytotoxicity against human HepG2 cells after 24 hrs by MTS assay; type: cell-based; settings: HepG2, 24 h
How it was run: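 Hep G2 human liver cells (passage 3–4), 10 000 per well, in MEM with 1% glutamine, 10% fetal serum and 1% non-essential amino acids. Compounds were added from DMSO at eight increasing concentrations in quadruplicate. Exposure was 24 h at 37 °C in 5% CO₂, then MTS reagent for 1.5 h. Formazan was read at 490 nm and IC₅₀ derived as 50% of control viability.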

Klebsiella pneumoniae [21] = test: Antibacterial activity against ESBL-positive Klebsiella pneumoniae J 14368/08 after 24 hrs by broth microdilution method; type: functional; settings: J 14368/08, 24 h; how it was run: as §4
Mycobacterium kansasii [22] = test: Antimycobacterial activity against Mycobacterium kansasii 6509/96 after 7 days; type: functional; settings: 6509/96, 168 h; how it was run: as §3

Row | Structure (SMILES) | MIC (Trichosporon asahii) [µM] | MIC [1] [µM] | MIC (Staphylococcus aureus [3]) [µM] | MIC (Mycobacterium kansasii [4]) [µM] | MIC (Staphylococcus aureus [5]) [µM] | MIC [6] [µM] | MIC (Klebsiella pneumoniae [7]) [µM] | MIC [8] [µM] | MIC [9] [µM] | MIC (Nakaseomyces glabratus) [µM] | MIC (Staphylococcus aureus [10]) [µM] | MIC (Mycobacterium kansasii [11]) [µM] | MIC (Staphylococcus aureus [12]) [µM] | MIC (Mycobacterium kansasii [13]) [µM] | MIC [14] [µM] | MIC (Mycobacterium kansasii [15]) [µM] | MIC (Mycobacterium avium [17]) [µM] | MIC (Mycobacterium kansasii [19]) [µM] | MIC (Mycobacterium avium [20]) [µM] | MIC (Mycobacterium kansasii [22]) [µM] | also measured
1 | O=S(=O)(Nc1nccs1)c1ccc(/N=C/c2cc(Cl)ccc2O)cc1 | > 125 | > 125 | 31.2 (≈ 12.3 µg/mL) | 2 (≈ 0.788 µg/mL) | 31.2 (≈ 12.3 µg/mL) | 32 (≈ 12.6 µg/mL) | 500 (≈ 197 µg/mL) | > 500 | > 500 | > 125 | 31.2 (≈ 12.3 µg/mL) | 4 (≈ 1.58 µg/mL) | 31.2 (≈ 12.3 µg/mL) | 2 (≈ 0.788 µg/mL) | 62.5 (≈ 24.6 µg/mL) | 2 (≈ 0.788 µg/mL) | 62.5 (≈ 24.6 µg/mL) | 4 (≈ 1.58 µg/mL) | 125 (≈ 49.2 µg/mL) | 2 (≈ 0.788 µg/mL) | Ratio [2]: 78.2; MIC (Aspergillus fumigatus): > 125 µM; MIC (Pseudomonas aeruginosa): ≥ 500 µM; MIC (Escherichia coli): 500 µM (≈ 197 µg/mL); MIC (Candida tropicalis): > 125 µM; MIC (Candida albicans): > 125 µM; MIC (Lichtheimia corymbifera): > 125 µM; Ratio [16]: 10; Ratio [18]: 78.2; MIC (Pichia kudriavzevii): > 125 µM; IC50 (HepG2): 313 µM; MIC (Klebsiella pneumoniae [21]): 500 µM (≈ 197 µg/mL)
2 | O=S(=O)(Nc1ncccn1)c1ccc(/N=C/c2cc(Cl)ccc2O)cc1 | 62.5 (≈ 24.3 µg/mL) | – | 250 (≈ 97.2 µg/mL) | 32 (≈ 12.4 µg/mL) | 125 (≈ 48.6 µg/mL) | 125 (≈ 48.6 µg/mL) | 500 (≈ 194 µg/mL) | > 500 | > 500 | 125 (≈ 48.6 µg/mL) | 250 (≈ 97.2 µg/mL) | 16 (≈ 6.22 µg/mL) | 125 (≈ 48.6 µg/mL) | 32 (≈ 12.4 µg/mL) | 250 (≈ 97.2 µg/mL) | 8 (≈ 3.11 µg/mL) | 125 (≈ 48.6 µg/mL) | 32 (≈ 12.4 µg/mL) | 125 (≈ 48.6 µg/mL) | 16 (≈ 6.22 µg/mL) | MIC (Pseudomonas aeruginosa): ≥ 500 µM; MIC (Escherichia coli): 62.5 µM (≈ 24.3 µg/mL); MIC (Klebsiella pneumoniae [21]): 500 µM (≈ 194 µg/mL)
3 | Cc1cc(NS(=O)(=O)c2ccc(/N=C/c3cccc(Cl)c3)cc2)no1 | 500 (≈ 188 µg/mL) | 500 (≈ 188 µg/mL) | 31.2 (≈ 11.7 µg/mL) | 4 (≈ 1.5 µg/mL) | 31.2 (≈ 11.7 µg/mL) | 62.5 (≈ 23.5 µg/mL) | – | > 500 | > 500 | 500 (≈ 188 µg/mL) | 62.5 (≈ 23.5 µg/mL) | 8 (≈ 3.01 µg/mL) | 62.5 (≈ 23.5 µg/mL) | 4 (≈ 1.5 µg/mL) | 125 (≈ 47 µg/mL) | 4 (≈ 1.5 µg/mL) | 32 (≈ 12 µg/mL) | 8 (≈ 3.01 µg/mL) | 62.5 (≈ 23.5 µg/mL) | 4 (≈ 1.5 µg/mL) | MIC (Aspergillus fumigatus): 500 µM (≈ 188 µg/mL); MIC (Candida tropicalis): 500 µM (≈ 188 µg/mL); MIC (Candida albicans): 500 µM (≈ 188 µg/mL); MIC (Lichtheimia corymbifera): 500 µM (≈ 188 µg/mL); MIC (Pichia kudriavzevii): 500 µM (≈ 188 µg/mL)
